The structures appear in SMILES notation. Where a SMILES comes first, the peptide text is derived from it. Bridges are numbered along the chain shown (N, C = ends). [ ]: non-standard residue; d: D form. Bip = N[C@@H](Cc1ccc(-c2ccccc2)cc1)C(=O)O; NMeS = CN[C@@H](CO)C(=O)O

Here are results for four compounds from paper PMC8637822 (RSC Chemical Biology, 2021).

For series [1], the system named is SJSA-1 cells. The series is described as follows: WST-1 cell proliferation assay in SJSA-1 cells. Format: cell-based. The note with it: Homo sapiens, SJSA-1, 24 h, read-out: GI50 growth inhibition. In outline: (§1)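 Cells were exposed for 24 h to varying concentrations of the synthesized macrocyclic peptide MDM2 inhibitors, and proliferation was read out by the WST-1 assay. The same test was run in MDM2-dependent SJSA-1 cells and in p53-mutant SW-480 cells, the latter as a control line. A small-molecule MDM2 inhibitor served as the positive control.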
Background: Tetrazolium assays rely on reduction of a dye to a coloured formazan, in cell work by metabolically active cells.

A further series concerns SW-480 cells. The series is described as follows: WST-1 cell proliferation assay in SW-480 cells. The format is cell-based. The note with it: p53-mutant SW-480 cells, 24 hours. The procedure, abridged: as §1
For the next series, the target named is T1, MDM4 (Homo sapiens, UniProt O15151).
T1 sequence (O15151 2-185): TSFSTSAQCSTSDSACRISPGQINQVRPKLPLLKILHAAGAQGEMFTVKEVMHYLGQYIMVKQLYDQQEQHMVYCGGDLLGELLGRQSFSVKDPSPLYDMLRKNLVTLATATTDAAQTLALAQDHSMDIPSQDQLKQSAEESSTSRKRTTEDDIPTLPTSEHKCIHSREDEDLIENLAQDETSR
The series is described as follows: TR-FRET competition. The format is binding. The note with it: His(96) of MDM2 replaced by proline in MDM4. A general note: Time-resolved FRET reads energy transfer from a long-lived donor to a nearby acceptor.

The target in the next series is MDM2 (Homo sapiens, UniProt Q00987). As to the kind of experiment: TR-FRET competition. Format: binding.
Sequence of MDM2 (Q00987 2-188): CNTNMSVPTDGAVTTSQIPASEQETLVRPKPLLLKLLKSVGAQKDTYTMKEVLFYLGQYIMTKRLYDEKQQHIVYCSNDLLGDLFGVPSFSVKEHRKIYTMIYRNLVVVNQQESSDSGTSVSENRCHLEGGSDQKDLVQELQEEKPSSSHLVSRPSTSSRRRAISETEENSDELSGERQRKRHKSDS
Series [2] concerns SJSA-1 cells. As to the kind of experiment: SJSA-1 cellular assay. The format is cell-based. The note with it: tested up to 30 μM.
Series [3] deals with nuclear MDM2 in SJSA-1 cells. The series is described as follows: MDM2 immunofluorescence. Format: cell-based. The note with it: 4 hours.

In the case of `COc1cc2c(cc1OC(C)C)[C@H](c1ccc(Cl)cc1)N(c1ccc(N(C)C[C@H]3CC[C@H](N4CCN(C)C(=O)C4)CC3)cc1)C(=O)C2` [CGM097], the concentration for 50% growth inhibition (GI50) with SJSA-1 cells [1] was around 1000 nM.
As for `CC(=O)N[C@@H](CSSC[C@H](N)C(=O)NCCOCCOCC(=O)NCCOCCOCC(=O)N[C@H]1CCCCNC(=O)CC[C@@H](C(N)=O)NC(=O)[C@H](CCCNC(=N)N)NC(=O)[C@@H](CCCNC(=N)N)NC(=O)[C@H](CCCNC(=N)N)NC(=O)[C@@H](CCCNC(=N)N)NC(=O)[C@H](CCCNC(=N)N)NC(=O)[C@@H](CCCNC(=N)N)NC(=O)[C@H](CCCNC(=N)N)NC(=O)[C@@H](CCCNC(=N)N)NC(=O)[C@H](CCCNC(=N)N)NC(=O)[C@@H](CCCNC(=N)N)NC1=O)C(=O)NCCCC[C@H](NC(=O)CNC(=O)[C@@H]1CSCC(=O)N[C@@H](Cc2ccccc2)C(=O)N[C@@H](CO)C(=O)N[C@@H](CC(=O)O)C(=O)N(C)[C@@H](CO)C(=O)N[C@@H](CO)C(=O)N[C@@H](CO)C(=O)N[C@@H](C(C)C)C(=O)N2CCC[C@H]2C(=O)N[C@@H](CC(N)=O)C(=O)N[C@@H](Cc2ccc(-c3ccccc3)cc2)C(=O)N[C@@H](Cc2ccc(-c3ccccc3)cc2)C(=O)N[C@@H](CCCNC(=N)N)C(=O)N[C@@H](CC(N)=O)C(=O)N1)C(N)=O` [CMR19-cR10], in the series with SW-480 cells, the growth inhibitory effect result is given as “no growth inhibition”.
Turning to `CC(C)[C@@H]1NC(=O)[C@H](CO)NC(=O)[C@H](CO)NC(=O)[C@H](CO)N(C)C(=O)[C@H](CC(=O)O)NC(=O)[C@H](CO)NC(=O)[C@H](Cc2ccccc2)NC(=O)CSC[C@@H](C(=O)NCC(N)=O)NC(=O)[C@H](CC(N)=O)NC(=O)[C@H](CCCNC(=N)N)NC(=O)[C@H](Cc2ccc(-c3ccccc3)cc2)NC(=O)[C@H](Cc2ccc(-c3ccccc3)cc2)NC(=O)[C@H](CC(N)=O)NC(=O)[C@@H]2CCCN2C1=O` [CMR19] ({CH2CO}-FSD[NMeS]SSVPN[Bip][Bip]RNCG-NH2; thioether N-14), the “loss in affinity for MDM4 versus MDM2” value on MDM4 is recorded as “more than thousand fold loss in affinity”. On MDM2, this compound yielded an IC50 of 0.18 nM and a Ki of 0.15 nM. Also, the “cytotoxic response on SJSA-1 cells” value in the series on SJSA-1 cells [2] is listed as “did not observe any cytotoxic response”.
Consider `CC(C)[C@@H]1NC(=O)[C@H](CO)NC(=O)[C@H](CO)NC(=O)[C@H](CO)N(C)C(=O)[C@H](CC(=O)O)NC(=O)[C@H](CO)NC(=O)[C@H](Cc2ccccc2)NC(=O)CSC[C@@H](C(=O)NCC(N)=O)NC(=O)[C@H](CC(N)=O)NC(=O)[C@H](CCCNC(=N)N)NC(=O)[C@H](C)NC(=O)[C@H](Cc2ccc(-c3ccccc3)cc2)NC(=O)[C@H](CC(N)=O)NC(=O)[C@@H]2CCCN2C1=O` [MMS95] ({CH2CO}-FSD[NMeS]SSVPN[Bip]ARNCG-NH2; thioether N-14), for which, on MDM2, the half-inhibitory concentration (IC50) is above 10000 nM and the “binding to MDM2 in the TR-FRET assay” value is “no binding”. Also, the “concentration-dependent enrichment of nuclear MDM2 (quantified fluorescence)” value in series [3] (0.4-10 µM) is “does not”. Further, the “enrichment of MDM2 in the nuclei compared to the DMSO control” value in series [3] (37 °C, immunofluorescence) was “did not result in increased nuclear staining”.

One may read the GI50 as the concentration at which growth is held to half of that of the control. Usually IC50 stands for the concentration that inhibits the measured activity by half. As usually defined, the Ki is a measure of affinity in units of concentration, obtained from inhibition or displacement.
